Source: article PMC4415995 (Advances in Therapy, 2015)
Marks after values point to notes of the source that are not given here.

Experiments:
healthy Japanese males = settings: healthy subjects on luseogliflozin; cited from earlier work
[1] = tested on: Japanese patients with T2DM; assay: Sigmoid E max model regression of change in UGE on plasma luseogliflozin AUC; assay type: in vivo, human
[2] = tested on: Japanese patients with T2DM; assay: Adverse events, 7-day once-daily dosing; assay type: in vivo, human; settings: for ALT increased / Blood urine present / Constipation / Dermatitis contact / Diarrhea / Headache / Pruritus / γ-GTP increased: N = 8
Outline: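 Randomized, single-blind, placebo-controlled, parallel-group study in Japanese T2DM outpatients (HbA1c 6.9–10.5%, FPG ≥126 mg/dL, stable diet 4 weeks, age 20–74 y). Test compound 0.5, 1, 2.5 or 5 mg or placebo was given orally once daily for 7 days before breakfast. Safety set was all dosed patients. AEs were coded in MedDRA 12.1 and graded mild/moderate/severe, with drug relation judged by the investigator. Labs, vital signs, body weight and ECG were also recorded.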

[3] = tested on: Japanese patients with T2DM; assay: Urinary glucose excretion; assay type: in vivo, human
Outline: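 Dosing was once daily, 0.5–5 mg or placebo, before a standardized ~600 kcal breakfast. Read-outs were 24-h cumulative UGE, total UGE and per-interval UGE rate, plus change from Day −1. LS mean difference vs placebo with 95% CI.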

SGLT2 = settings: read-out: 50% inhibitory concentration (IC50); cited from earlier work
[4] = tested on: Japanese patients with T2DM; assay: Serum insulin concentrations, 7-day once-daily dosing; assay type: in vivo, human

Structure (SMILES): CCOc1ccc(Cc2cc([C@@H]3S[C@H](CO)[C@@H](O)[C@H](O)[C@H]3O)c(OC)cc2C)cc1 [Luseogliflozin, (1S)-1,5-anhydro-1-[5-(4-ethoxybenzyl)-2-methoxy-4-methylphenyl]-1-thio-D-glucitol]
- mean UGE (healthy Japanese males): 58.0 g/day
- UGE as share of the maximal UGE value estimated using the E max model ([1]; 5 mg OD, after 7 days): approximately 85%
- E max (maximum change in UGE), estimate (95% CI) ([1]; values on Day 1 and 7): 119 g/day
- ALT increased ([2]; 0.5 mg OD for 7 days): 0 number of subjects
- Blood urine present ([2]; 0.5 mg OD for 7 days): 0 number of subjects
- Constipation ([2]; 0.5 mg OD for 7 days): 1 number of subjects
- Dermatitis contact ([2]; 0.5 mg OD for 7 days): 0 number of subjects
- Diarrhea ([2]; 0.5 mg OD for 7 days): 1 number of subjects
- Headache ([2]; 0.5 mg OD for 7 days): 1 number of subjects
- Pruritus ([2]; 0.5 mg OD for 7 days): 1 number of subjects
- γ-GTP increased ([2]; 0.5 mg OD for 7 days): 0 number of subjects
- ALT increased ([2]; 1 mg OD for 7 days): 0 number of subjects
- Blood urine present ([2]; 1 mg OD for 7 days): 0 number of subjects
- Constipation ([2]; 1 mg OD for 7 days): 0 number of subjects
- Dermatitis contact ([2]; 1 mg OD for 7 days): 1 number of subjects
- Diarrhea ([2]; 1 mg OD for 7 days): 0 number of subjects
- Headache ([2]; 1 mg OD for 7 days): 0 number of subjects
- Pruritus ([2]; 1 mg OD for 7 days): 0 number of subjects
- γ-GTP increased ([2]; 1 mg OD for 7 days): 0 number of subjects
- ALT increased ([2]; 2.5 mg OD for 7 days): 1 number of subjects
- Blood urine present ([2]; 2.5 mg OD for 7 days): 0 number of subjects
- Constipation ([2]; 2.5 mg OD for 7 days): 0 number of subjects
- Dermatitis contact ([2]; 2.5 mg OD for 7 days): 0 number of subjects
- Diarrhea ([2]; 2.5 mg OD for 7 days): 0 number of subjects
- Headache ([2]; 2.5 mg OD for 7 days): 0 number of subjects
- Pruritus ([2]; 2.5 mg OD for 7 days): 0 number of subjects
- γ-GTP increased ([2]; 2.5 mg OD for 7 days): 1 number of subjects
- ALT increased ([2]; 5 mg OD for 7 days): 0 number of subjects
- Blood urine present ([2]; 5 mg OD for 7 days): 1 number of subjects
- Constipation ([2]; 5 mg OD for 7 days): 0 number of subjects
- Dermatitis contact ([2]; 5 mg OD for 7 days): 0 number of subjects
- Diarrhea ([2]; 5 mg OD for 7 days): 0 number of subjects
- Headache ([2]; 5 mg OD for 7 days): 1 number of subjects
- Pruritus ([2]; 5 mg OD for 7 days): 0 number of subjects
- γ-GTP increased ([2]; 5 mg OD for 7 days): 0 number of subjects
- episodes of hypoglycemia ([2]; 0.5-5 mg OD for 7 days): no episodes
- serious AEs or AEs leading to discontinuation ([2]; 0.5-5 mg OD for 7 days): no serious AEs
- severity of adverse events ([2]; 0.5-5 mg OD for 7 days): mild
- urinary tract/genital infection ([2]; 0.5-5 mg OD for 7 days): no episodes
- UGE0–24h ([3]; 0.5 mg OD, Day 1): 81.5 ± 33.2 g
- UGE0–24h LS mean difference vs placebo (95% CI) ([3]; 0.5 mg OD, Day 1): 46.4 (32.9, 60.0)* g
- Least-squares mean difference in 24-h UGE vs placebo ([3]; 0.5 mg OD, Day 7): 49.2 g/day
- UGE0–24h ([3]; 0.5 mg OD, Day 7): 81.7 ± 30.1 g
- UGE0–24h LS mean difference vs placebo (95% CI) ([3]; 0.5 mg OD, Day 7): 49.2 (27.9, 70.5)* g
- UGE0–24h LS mean difference vs placebo (95% CI) ([3]; 0.5 mg OD, Day 7, listed as luseogliflozin): 49.2 g
- UGE0–24h ([3]; 1 mg OD, Day 1): 75.1 ± 23.3 g
- UGE0–24h LS mean difference vs placebo (95% CI) ([3]; 1 mg OD, Day 1): 58.9 (45.7, 72.1)* g
- Least-squares mean difference in 24-h UGE vs placebo ([3]; 1 mg OD, Day 7): 66.5 g/day
- UGE0–24h ([3]; 1 mg OD, Day 7): 85.3 ± 18.8 g
- UGE0–24h LS mean difference vs placebo (95% CI) ([3]; 1 mg OD, Day 7): 66.5 (45.8, 87.1)* g
- UGE0–24h LS mean difference vs placebo (95% CI) ([3]; 1 mg OD, Day 7, listed as luseogliflozin): 66.5 g
- UGE0–24h ([3]; 2.5 mg OD, Day 1): 139 ± 31.1 g
- UGE0–24h LS mean difference vs placebo (95% CI) ([3]; 2.5 mg OD, Day 1): 91.7 (78.1, 105)* g
- Least-squares mean difference in 24-h UGE vs placebo ([3]; 2.5 mg OD, Day 7): 89.4 g/day
- UGE0–24h ([3]; 2.5 mg OD, Day 7): 131 ± 29.9 g
- UGE0–24h LS mean difference vs placebo (95% CI) ([3]; 2.5 mg OD, Day 7): 89.4 (68.2, 111)* g
- UGE0–24h LS mean difference vs placebo (95% CI) ([3]; 2.5 mg OD, Day 7, listed as luseogliflozin): 89.4 g
- energy loss equivalent to the increase in UGE ([3]; 5 mg OD): approximately 400 kcal
- increase in UGE ([3]; 5 mg OD): about 100 g glucose/day
- UGE0–24h ([3]; 5 mg OD, Day 1): 116 ± 29.0 g
- UGE0–24h LS mean difference vs placebo (95% CI) ([3]; 5 mg OD, Day 1): 101 (87.6, 114)* g
- Least-squares mean difference in 24-h UGE vs placebo ([3]; 5 mg OD, Day 7): 101 g/day
- UGE0–24h ([3]; 5 mg OD, Day 7): 120 ± 33.1 g
- UGE0–24h LS mean difference vs placebo (95% CI) ([3]; 5 mg OD, Day 7): 101 (80.7, 122)* g
- UGE0–24h LS mean difference vs placebo (95% CI) ([3]; 5 mg OD, Day 7, listed as luseogliflozin): 101 g
- time for UGE to return toward the baseline value after treatment discontinuation ([3]; each dose group): 1 to 3 days
- IC50 (SGLT2): 2.26 nM
- Serum insulin AUC0–4h (after breakfast) ([4]; 0.5 mg OD, Day 1): 95.0 ± 33.9 μIU h/mL
- Serum insulin AUC0–4h (after breakfast) LS mean difference vs placebo (95% CI) ([4]; 0.5 mg OD, Day 1): −13.8 (−43.1, 15.6) μIU h/mL
- Serum insulin AUC0–4h (after breakfast) ([4]; 0.5 mg OD, Day 7): 81.4 ± 39.4 μIU h/mL
- Serum insulin AUC0–4h (after breakfast) LS mean difference vs placebo (95% CI) ([4]; 0.5 mg OD, Day 7): −32.3 (−62.8, −1.82)* μIU h/mL
- Serum insulin AUC0–4h (after breakfast) ([4]; 1 mg OD, Day 1): 161 ± 67.9 μIU h/mL
- Serum insulin AUC0–4h (after breakfast) LS mean difference vs placebo (95% CI) ([4]; 1 mg OD, Day 1): −12.1 (−39.4, 15.3) μIU h/mL
- Serum insulin AUC0–4h (after breakfast) ([4]; 1 mg OD, Day 7): 125 ± 43.4 μIU h/mL
- Serum insulin AUC0–4h (after breakfast) LS mean difference vs placebo (95% CI) ([4]; 1 mg OD, Day 7): −36.1 (−64.5, −7.72)* μIU h/mL
- Serum insulin AUC0–4h (after breakfast) ([4]; 2.5 mg OD, Day 1): 101 ± 56.1 μIU h/mL
- Serum insulin AUC0–4h (after breakfast) LS mean difference vs placebo (95% CI) ([4]; 2.5 mg OD, Day 1): −32.7 (−60.4, −4.93)* μIU h/mL
- Serum insulin AUC0–4h (after breakfast) ([4]; 2.5 mg OD, Day 7): 75.1 ± 29.4 μIU h/mL
- Serum insulin AUC0–4h (after breakfast) LS mean difference vs placebo (95% CI) ([4]; 2.5 mg OD, Day 7): −56.7 (−85.4, −27.9)* μIU h/mL
- Serum insulin AUC0–4h (after breakfast) ([4]; 5 mg OD, Day 1): 190 ± 118 μIU h/mL
- Serum insulin AUC0–4h (after breakfast) LS mean difference vs placebo (95% CI) ([4]; 5 mg OD, Day 1): −17.0 (−44.8, 10.8) μIU h/mL
- Serum insulin AUC0–4h (after breakfast) ([4]; 5 mg OD, Day 7): 157 ± 82.5 μIU h/mL
- Serum insulin AUC0–4h (after breakfast) LS mean difference vs placebo (95% CI) ([4]; 5 mg OD, Day 7): −28.6 (−57.5, 0.198) μIU h/mL
